Assay results reported in ChEMBL document CHEMBL3865797, “Design, synthesis and biological evaluation of berberine-benzimidazole hybrids as new type of potentially DNA-targeting antimicrobial agents” (Eur J Med Chem, 2016).
≈ marks a conversion by molar mass, not a printed value.

How the values were obtained:
[1] = Antifungal activity against Saccharomyces cerevisiae measured after 24 hrs by two-fold serial dilution method; type: functional
Procedure, shortened: (§1)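 MIC by two-fold serial broth microdilution in 96-well plates, following NCCLS recommendations. Chloromycin, norfloxacin and fluconazole serve as reference drugs. The MIC is read as the lowest concentration that inhibits growth, in µg/mL.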

Escherichia coli = experiment: Antibacterial activity against Escherichia coli JM109 measured after 24 hrs by two-fold serial dilution method; type: functional; conditions: JM109, 24 h; procedure, shortened: as §1
Salmonella typhi = experiment: Antibacterial activity against Salmonella typhi measured after 24 hrs by two-fold serial dilution method; type: functional, Salmonella enterica subsp. enterica serovar Typhi; conditions: Salmonella enterica
Procedure, shortened: (§2)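 Two-fold serial dilution in 96-well microtest plates following NCCLS guidance (micro broth dilution). Chloromycin and norfloxacin serve as positive controls. MIC is reported in µg/mL.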

Bacillus subtilis = experiment: Antibacterial activity against Bacillus subtilis measured after 24 hrs by two-fold serial dilution method; type: functional; procedure, shortened: as §1
Staphylococcus aureus [2] = experiment: Antibacterial activity against Staphylococcus aureus ATCC 25923 measured after 24 hrs by two-fold serial dilution method; type: functional; conditions: ATCC 25923, 24 h; procedure, shortened: as §1
Aspergillus flavus = experiment: Antifungal activity against Aspergillus flavus measured after 24 hrs by two-fold serial dilution method; type: functional; procedure, shortened: as §1
Micrococcus luteus = experiment: Antibacterial activity against Micrococcus luteus ATCC 4698 measured after 24 hrs by two-fold serial dilution method; type: functional; conditions: NCTC 2665, 24 h; procedure, shortened: as §1
Staphylococcus aureus [3] = experiment: Antibacterial activity against methicillin-resistant Staphylococcus aureus N315 measured after 24 hrs by two-fold serial dilution method; type: functional; conditions: N315, 24 h; procedure, shortened: as §2
Pseudomonas aeruginosa = experiment: Antibacterial activity against Pseudomonas aeruginosa measured after 24 hrs by two-fold serial dilution method; type: functional; procedure, shortened: as §1
Proteus vulgaris = experiment: Antibacterial activity against Bacillus proteus ATCC 13315 measured after 24 hrs by two-fold serial dilution method; type: functional; conditions: ATCC 13315, 24 h; procedure, shortened: as §1
[4] = Antifungal activity against Candida utilis measured after 24 hrs by two-fold serial dilution method; type: functional; conditions: Cyberlindnera jadinii; procedure, shortened: as §1
Candida albicans = experiment: Antifungal activity against Candida albicans ATCC 76615 measured after 24 hrs by two-fold serial dilution method; type: functional; conditions: ATCC 76615, 24 h; procedure, shortened: as §1

Row | SMILES | MIC80 [1] [µg/mL] | MIC (Escherichia coli) [µg/mL] | MIC (Salmonella typhi) [µg/mL] | MIC (Bacillus subtilis) [µg/mL] | MIC (Staphylococcus aureus [2]) [µg/mL] | MIC80 (Aspergillus flavus) [µg/mL] | MIC (Micrococcus luteus) [µg/mL] | MIC (Staphylococcus aureus [3]) [µg/mL] | MIC (Pseudomonas aeruginosa) [µg/mL] | MIC (Proteus vulgaris) [µg/mL] | MIC80 [4] [µg/mL] | MIC80 (Candida albicans) [µg/mL]
1 | CCCCCCCCCCCCCCCCCCn1c(COc2c(OC)ccc3cc4[n+](cc23)CCc2cc3c(cc2-4)OCO3)nc2ccccc21.[Cl-] | 512 | 512 | 256 | 512 | 512 | 512 | 512 | 512 | 512 | 64 | 128 | 512
2 | COc1ccc2cc3[n+](cc2c1OCc1nc2ccccc2n1Cc1ccccc1F)CCc1cc2c(cc1-3)OCO2.[Cl-] | 128 | 128 | 4 | 256 | 2 | 8 | 8 | 512 | 512 | 128 | 4 | 512
3 | CCn1c(COc2c(OC)ccc3cc4[n+](cc23)CCc2cc3c(cc2-4)OCO3)nc2ccccc21.[Cl-] | 512 | 64 | 512 | 512 | 512 | 256 | 64 | 128 | 512 | 512 | 128 | 512
4 | CCCCCCCCCCCCCCCCn1c(COc2c(OC)ccc3cc4[n+](cc23)CCc2cc3c(cc2-4)OCO3)nc2ccccc21.[Cl-] | 512 | 64 | 128 | 512 | 256 | 128 | 128 | 256 | 128 | 512 | 128 | 64
5 | CCCCCCCCCCCCn1c(COc2c(OC)ccc3cc4[n+](cc23)CCc2cc3c(cc2-4)OCO3)nc2ccccc21.[Cl-] | 512 | 16 | 8 | 512 | 8 | 128 | 128 | 128 | 512 | 512 | 16 | 16
6 | COc1ccc2cc3[n+](cc2c1OCc1nc2ccccc2n1Cc1ccc(F)cc1)CCc1cc2c(cc1-3)OCO2.[Cl-] | 256 | 512 | 8 | 512 | 512 | 16 | 512 | 512 | 512 | 32 | 8 | 512
7 | CCn1cc(C(=O)O)c(=O)c2cc(F)c(N3CCNCC3)cc21 [NORFLOXACIN] | – | 1 (≈ 3.13 µM) | 4 (≈ 12.5 µM) | 4 (≈ 12.5 µM) | 2 (≈ 6.26 µM) | – | 2 (≈ 6.26 µM) | 8 (≈ 25.1 µM) | 16 (≈ 50.1 µM) | 8 (≈ 25.1 µM) | – | –
8 | COc1ccc2cc3[n+](cc2c1OCc1nc2ccccc2n1Cc1cccc(F)c1)CCc1cc2c(cc1-3)OCO2.[Cl-] | 256 | 512 | 256 | 512 | 512 | 32 | 16 | 512 | 256 | 128 | 8 | 512
9 | COc1ccc2cc3[n+](cc2c1OCc1nc2ccc(Cl)cc2[nH]1)CCc1cc2c(cc1-3)OCO2.[Cl-] | 512 | 512 | 64 | 512 | 64 | 32 | 128 | 256 | 512 | 32 | 256 | 512
10 | OC(Cn1cncn1)(Cn1cncn1)c1ccc(F)cc1F [FLUCONAZOLE] | 16 (≈ 52.2 µM) | – | – | – | – | 256 (≈ 836 µM) | – | – | – | – | 8 (≈ 26.1 µM) | 1 (≈ 3.27 µM)
